Experimental data gathered from unrelated publications.
Each line is one published result; the experiments were not run side by side.
FLT3 D835V: Receptor-type tyrosine-protein kinase FLT3 (FLT3, Homo sapiens, UniProt P36888, D835V)
FLT3 D835H: Receptor-type tyrosine-protein kinase FLT3 (FLT3, Homo sapiens, UniProt P36888, D835H)
FLT3 autoinhibited: Receptor-type tyrosine-protein kinase FLT3, autoinhibited (FLT3, Homo sapiens, UniProt P36888)
FLT3: Receptor-type tyrosine-protein kinase FLT3 (FLT3, Homo sapiens, UniProt P36888)
FLT3 N841I: Receptor-type tyrosine-protein kinase FLT3 (FLT3, Homo sapiens, UniProt P36888, N841I)
FLT3 K663Q: Receptor-type tyrosine-protein kinase FLT3 (FLT3, Homo sapiens, UniProt P36888, K663Q)
FLT3 D835Y: Receptor-type tyrosine-protein kinase FLT3 (FLT3, Homo sapiens, UniProt P36888, D835Y)
FLT3 R834Q: Receptor-type tyrosine-protein kinase FLT3 (FLT3, Homo sapiens, UniProt P36888, R834Q)

CN([C@@H]1CCc2c(CC(=O)O)c3cc(S(C)(=O)=O)ccc3n2C1)S(=O)(=O)c1ccc(F)cc1  remaining binding (FLT3 D835V; cell-free assay, competition with immobilised ligand; 1 µM): 99%
Cc1cnn2ncc(-c3ccnc(N(C)C)n3)c2c1  remaining binding (FLT3 D835V; binding; 1 µM): 66%
C[C@@H](c1ccc(-n2cnc3c(N)ncnc32)cc1)N1CCc2nn(C)c(Cc3ccccc3)c2C1=O  remaining binding (FLT3 D835H; binding, competition with immobilised ligand; 0.1 µM): 94%
O=C(c1ccc(Nc2ncc(Cl)c(-c3ccc(Cl)s3)n2)cc1)N1CCC(N2CCCC2)CC1  remaining binding (FLT3 autoinhibited; binding, competition with immobilised ligand; 1 µM): 1.8%
C[C@@H]1CCN(c2nccc(-c3cnn4ncccc34)n2)C1  remaining binding (FLT3 autoinhibited; binding; 1 µM): 78%
Nc1ncc2c(n1)-c1c([nH]c3ccc(C#CC4CC4)cc13)CCCC2  remaining binding (FLT3 autoinhibited; binding, competition with immobilised ligand; 1 µM): 82%
COc1cnc(Nc2cccc(S(N)(=O)=O)c2)nc1N1CCN(c2ccccc2)C(=O)C1  remaining binding (FLT3; binding, competition with immobilised ligand; 1 µM): 97%
COc1ncc2cc3ccccc3nc2c1C#N  remaining binding (FLT3 N841I; cell-free assay, competition with immobilised ligand; 5 µM): 100%
N[C@@H]1CCN(c2nccc(-c3cnn4ncccc34)n2)C1  remaining binding (FLT3; binding; 1 µM): 100%
Cc1cc(-n2nc(Cc3cc(F)cc(C(F)(F)F)c3)nc2C)ccc1C(N)=O  remaining binding (FLT3 autoinhibited; cell-free assay, competition with immobilised ligand; 1 µM): 100%
O=C(NCC1CCOCC1)c1n[nH]cc1NC(=O)c1c(F)cccc1F  remaining binding (FLT3 K663Q; binding, competition with immobilised ligand; 1 µM): 91%
O=C(c1ccc(Nc2ncc(Cl)c(-c3cc4ccccc4s3)n2)cc1)N1CCC(N2CCCC2)CC1  remaining binding (FLT3 K663Q; binding, competition with immobilised ligand; 1 µM): 3.4%
CNC(=O)[C@@H]1CC[C@@H](n2c(-c3ccc4cnccc4c3)nc3ccc(C(=O)NCc4cccc(C(N)=O)c4)cc32)C1  remaining binding (FLT3 D835H; binding, competition with immobilised ligand; 1 µM): 100%
CN(C)c1nccc(-c2cnn3ncccc23)n1  remaining binding (FLT3 K663Q; binding; 1 µM): 100%
COc1cnc(Nc2cccc(S(N)(=O)=O)c2)nc1N1CCN(c2ccccc2)CC1  remaining binding (FLT3 autoinhibited; binding, competition with immobilised ligand; 1 µM): 91%
c1cnn2ncc(-c3ccnc(N4CCC45COC5)n3)c2c1  remaining binding (FLT3 autoinhibited; binding; 1 µM): 58%
Cc1cnc(Nc2ccc(C(=O)N3CCC(N4CCCC4)CC3)cc2)nc1-c1cc2ccccc2s1  remaining binding (FLT3 D835V; binding, competition with immobilised ligand; 1 µM): 0.6%
c1cncc(-c2cccc(Nc3nccc(NC4CCCCC4)n3)c2)c1  remaining binding (FLT3 D835V; binding, competition with immobilised ligand; 10 µM): 0%
CCS(=O)(=O)c1cc2cc(C[C@@](O)(CC(C)(C)c3ccc(F)cc3C(N)=O)C(F)(F)F)[nH]c2cn1  remaining binding (FLT3 D835Y; cell-free assay, competition with immobilised ligand; 1 µM): 99%
CN(CCCC(F)(F)F)c1nccc(-c2cnn3ncccc23)n1  remaining binding (FLT3 R834Q; binding; 1 µM): 100%
Cc1nccc(COC(=O)N2C[C@@H]3[C@@H](CNC(=O)c4ccc5[nH]nnc5c4)[C@@H]3C2)n1  remaining binding (FLT3 autoinhibited; cell-free assay, competition with immobilised ligand; 1 µM): 93%
C=CC(=O)N1CCC(C(=O)NCC(=O)N2CCN(c3nc(-c4cnc(N)nc4C(F)F)nc(N4CCOCC4)n3)CC2)CC1  remaining binding (FLT3 N841I; binding, competition with immobilised ligand; 1 µM): 100%
O=C1NC(c2ccccn2)Sc2ccccc21 (centres unmarked)  remaining binding (FLT3 D835Y; cell-free assay, competition with immobilised ligand; 1 µM): 86%
O=C(NCCCN1CCOCC1)c1ccc(Nc2ncc(Cl)c(-c3ccc(Cl)s3)n2)cc1  remaining binding (FLT3 R834Q; binding, competition with immobilised ligand; 1 µM): 7.4%
CCN1CCN(Cc2ccc(C(=O)Nc3ccc(C)c(Oc4ccc5c(c4)CC(=O)N5)c3)cc2C(F)(F)F)CC1  remaining binding (FLT3; binding, competition with immobilised ligand; 1 µM): 41%
O=C(NCc1ncc(C(F)(F)F)cc1Cl)c1ccc2c(c1)C1(CCS(=O)(=O)CC1)[C@H](C1CC1)N2S(=O)(=O)c1ccc(F)cc1  remaining binding (FLT3 D835H; cell-free assay, competition with immobilised ligand; 1 µM): 92%
O=C(Nc1c[nH]nc1C(=O)NC1CCNCC1)c1cc(F)cc(F)c1  remaining binding (FLT3 D835V; binding, competition with immobilised ligand; 1 µM): 100%
C[C@@H]1CN(c2cc(-c3n[nH]c4ccc(OC5(C)CC5)cc34)ncn2)C[C@H](C)O1  remaining binding (FLT3 K663Q; cell-free assay, competition with immobilised ligand; 0.1 µM): 100%
O=C(c1ccc(Nc2nccc(-c3cc4ccccc4s3)n2)cc1)N1CCC(N2CCCC2)CC1  remaining binding (FLT3 autoinhibited; binding, competition with immobilised ligand; 1 µM): 64%
CN(C)c1ncc(F)c(-c2cnn3ncccc23)n1  remaining binding (FLT3; binding; 1 µM): 100%
O=C(NCCCN1CCOCC1)c1ccc(Nc2nccc(-c3cc4ccccc4s3)n2)cc1  remaining binding (Receptor-type tyrosine-protein kinase FLT3 (FLT3, Homo sapiens, UniProt P36888, ITD); binding, competition with immobilised ligand; 1 µM): 50%
CN(C)c1ncnc(-c2ccc3nc(Nc4cc(CN5CCN(C(=O)CC(F)(F)F)CC5)ccn4)[nH]c3c2)c1Cl  remaining binding (FLT3 D835Y; cell-free assay, competition with immobilised ligand; 1 µM): 38%
